From ChEMBL document CHEMBL4422635, “Structure-Based Discovery of a Subtype-Selective Inhibitor Targeting a Transient Receptor Potential Vanilloid Channel” (J Med Chem, 2019) come the findings set out here.

Test [1] concerns the target T1, Transient receptor potential cation channel subfamily V member 2 (Mus musculus) (UniProt Q9WTR1).
T1 sequence (whole entry): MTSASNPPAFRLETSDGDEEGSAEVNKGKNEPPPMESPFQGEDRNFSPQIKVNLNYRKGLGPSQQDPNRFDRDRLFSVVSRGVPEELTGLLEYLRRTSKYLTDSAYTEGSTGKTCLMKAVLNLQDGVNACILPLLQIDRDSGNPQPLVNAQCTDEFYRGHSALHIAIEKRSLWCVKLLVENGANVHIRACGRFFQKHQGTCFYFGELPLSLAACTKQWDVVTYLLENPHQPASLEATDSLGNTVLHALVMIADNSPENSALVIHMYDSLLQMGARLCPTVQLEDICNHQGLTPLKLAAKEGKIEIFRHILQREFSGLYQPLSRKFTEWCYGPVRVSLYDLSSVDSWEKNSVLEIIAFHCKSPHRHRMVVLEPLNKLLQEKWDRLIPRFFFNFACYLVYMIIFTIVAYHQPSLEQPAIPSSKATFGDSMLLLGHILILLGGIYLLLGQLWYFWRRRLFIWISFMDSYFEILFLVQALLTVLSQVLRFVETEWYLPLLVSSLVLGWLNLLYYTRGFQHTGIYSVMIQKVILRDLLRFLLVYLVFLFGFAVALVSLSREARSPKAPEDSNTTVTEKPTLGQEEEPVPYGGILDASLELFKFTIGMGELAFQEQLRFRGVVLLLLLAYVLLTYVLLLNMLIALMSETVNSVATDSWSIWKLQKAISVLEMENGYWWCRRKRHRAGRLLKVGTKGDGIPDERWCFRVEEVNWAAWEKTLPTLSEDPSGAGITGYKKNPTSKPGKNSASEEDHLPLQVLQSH
In words: Antagonist activity at mouse TRPV2 expressed in HEK293T cells assessed as inhibition of 2-APB evoked currents at -60 mV holding potential by whole-cell patch clamp assay. It is filed as cell-based. The essentials:
(§1)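 Whole-cell voltage clamp of transiently transfected HEK293T cells co-expressing GFP, recorded 36-96 h post-transfection. Hold -60 mV; pipettes 3-7 MΩ. Bath 165 mM NaCl, 10 mM HEPES pH 7.3; pipette 140 mM KCl, 10 mM HEPES pH 7.3. Room temperature (~25 °C). IC50 from Hill fits of I/I0, the current ratio after vs before inhibitor; mean ± SEM.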

For test [2], the target named is T1, Transient receptor potential cation channel subfamily V member 2 (Mus musculus). In words: Inhibition of mouse TRPV2 expressed in HEK293T cells assessed as inhibition of 2-APB evoked currents at 10 uM at -60 mV holding potential by whole-cell patch clamp assay. It is filed as cell-based. The essentials: as §1
Test [3] has as its system Mus musculus. As to the kind of experiment: Antagonist activity at mouse TRPV2/LPAR1 expressed in LPA-stimulated HEK293T cells assessed as inhibition of 2-APB evoked currents at 1 uM dosed 3 mins after LPA stimulation by whole-cell patch clamp assay. In outline: as §1
(In general: Patch clamp records ionic current or voltage across a cell membrane.)

The test system of test [4] is Mus musculus. As to the kind of experiment: Antagonist activity at mouse TRPV2/LPAR1 expressed in LPA-stimulated HEK293T cells assessed as inhibition of 2-APB evoked currents at 10 uM dosed 3 mins after LPA stimulation by whole-cell patch clamp assay. The essentials:
as §1

Test [5] deals with T2, Transient receptor potential cation channel subfamily V member 2 (Homo sapiens, UniProt Q9Y5S1).
T2 sequence (Q9Y5S1 whole entry): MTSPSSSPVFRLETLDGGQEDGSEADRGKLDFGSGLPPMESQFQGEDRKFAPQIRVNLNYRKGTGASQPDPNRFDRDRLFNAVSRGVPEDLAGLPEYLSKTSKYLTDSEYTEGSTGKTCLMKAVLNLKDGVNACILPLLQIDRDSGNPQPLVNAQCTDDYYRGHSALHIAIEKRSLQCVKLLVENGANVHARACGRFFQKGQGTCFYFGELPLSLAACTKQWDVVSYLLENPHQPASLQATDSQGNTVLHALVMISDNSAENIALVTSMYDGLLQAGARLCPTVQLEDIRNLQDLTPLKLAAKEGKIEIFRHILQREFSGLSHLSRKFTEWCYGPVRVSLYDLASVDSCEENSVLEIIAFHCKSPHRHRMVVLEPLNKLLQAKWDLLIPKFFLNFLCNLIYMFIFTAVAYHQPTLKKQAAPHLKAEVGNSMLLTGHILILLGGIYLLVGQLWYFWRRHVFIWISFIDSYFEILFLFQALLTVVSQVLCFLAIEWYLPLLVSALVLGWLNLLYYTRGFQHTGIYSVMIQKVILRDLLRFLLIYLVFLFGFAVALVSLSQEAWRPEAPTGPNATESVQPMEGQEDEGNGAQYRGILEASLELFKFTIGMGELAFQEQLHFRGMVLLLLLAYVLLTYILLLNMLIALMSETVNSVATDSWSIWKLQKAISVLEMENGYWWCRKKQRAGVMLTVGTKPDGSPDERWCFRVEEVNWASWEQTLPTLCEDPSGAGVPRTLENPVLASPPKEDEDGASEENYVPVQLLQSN
As to the kind of experiment: Antagonist activity at TRPV2 (unknown origin). The essentials:
as §1

Molecules are shown by their SMILES. Calls of active or inactive are those of the source. The calls are words filed in the database; no cut-off is given here.

Turning to `COc1ccc(-c2cc(C(F)(F)F)nc(SCCC(=O)NCc3ccco3)n2)cc1`, the inhibition entry in test [1] is “Dose-dependent effect”. Further, the inhibition result in test [2] is “Active”.

Consider `Cc1noc(-c2ccc(-c3ccc(CC(=O)O)cc3)cc2)c1NC(=O)O[C@H](C)c1ccccc1Cl`, for which the inhibition result in test [3] and in test [4] was “Active” each time.

By IC50 is commonly meant the concentration at which inhibition is half-maximal. A low value points to greater potency. For `COc1ccc(/C=C/C(=O)Nc2ccccc2C(=O)O)cc1OC` [TRANILAST], the IC50 in test [5] was over 10 µM.

For `CN1CCN(c2cc(C(F)(F)F)nc(SCCC(=O)NCc3ccco3)n2)CC1`, the inhibition entry in test [1] was “Dose-dependent effect”.
